In ChEMBL document CHEMBL1140086, “Targeting the ribose and phosphate binding site of p38 mitogen-activated protein (MAP) kinase: synthesis and biological testing of 2-alkylsulfanyl-, 4(5)-aryl-, 5(4)-heteroaryl-substituted imidazoles” (J Med Chem, 2008) one finds IC50 data, which are given here for 31 compounds.

In assay [1] the target is Mitogen-activated protein kinase 14 (Homo sapiens, UniProt Q16539). Put plainly: Inhibition of p38alpha.
For another assay, the system named is Blood. Description: Inhibition of LPS-stimulated TNFalpha release in human whole blood by ELISA. The class given is functional, tissue-based. In a few lines: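 Fresh human whole blood diluted with FBS; compound dilutions added, 15 min preincubation (5% CO2), then LPS stimulation; basal wells received DPBS-gentamicin. […] Tests in duplicate except where otherwise stated.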
In general terms: In an ELISA, binding on a coated surface is turned into a signal by an enzyme label.

Mitogen-activated protein kinase 14, sequence (Q16539 whole entry): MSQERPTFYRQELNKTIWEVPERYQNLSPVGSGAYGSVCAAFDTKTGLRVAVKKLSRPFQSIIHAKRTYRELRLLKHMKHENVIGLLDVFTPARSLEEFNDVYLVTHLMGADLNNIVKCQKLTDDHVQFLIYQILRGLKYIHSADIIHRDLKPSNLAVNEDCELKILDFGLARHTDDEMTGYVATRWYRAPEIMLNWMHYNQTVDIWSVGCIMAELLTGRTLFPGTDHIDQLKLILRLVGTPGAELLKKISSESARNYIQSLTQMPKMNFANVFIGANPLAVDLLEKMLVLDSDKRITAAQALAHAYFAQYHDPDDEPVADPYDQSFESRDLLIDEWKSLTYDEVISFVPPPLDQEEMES

Consider `OCC(O)CSc1nc(-c2ccc(F)cc2)c(-c2ccnc(NC3CCOCC3)c2)[nH]1` (stereo not given), for which the 50% inhibitory concentration (IC50) (commonly the concentration that gives 50% inhibition) in assay [1] was found to be 3 nM; in the assay on Blood, 131 nM. In the same order, the values of `COC(=O)CSc1nc(-c2ccc(F)cc2)c(-c2ccnc(NC(C)C)c2)[nH]1` are 4 nM and 12800 nM. The compound `Cn1c(SCC(O)CO)nc(-c2ccc(F)cc2)c1-c1ccncc1` (stereo not given) came in with an IC50 in assay [1] of 1220 nM. This counts as single-digit micromolar. As for `CC(C)C(C)Nc1cc(-c2[nH]c(SC[C@H](O)CO)nc2-c2ccc(F)cc2)ccn1` (stereo not given in full), the values for the 50% inhibitory concentration (IC50) (in assay [1]; with Blood) were 18 nM and 167 nM, respectively. In the same order, the values of `CC(Nc1cc(-c2[nH]c(SCC(=O)O)nc2-c2ccc(F)cc2)ccn1)c1ccccc1` (stereo not given) are 37 nM and 65700 nM. In the same order, the values of `CC(Nc1cc(-c2[nH]c(SCC(O)CO)nc2-c2ccc(F)cc2)ccn1)c1ccccc1` (stereo not given) are 41 nM and 936 nM.

In the assay on Blood, `CCOP(=O)(CSc1nc(-c2ccc(F)cc2)c(-c2ccnc(NC(C)c3ccccc3)c2)[nH]1)OCC` (stereo not given) returned an IC50 of 19400 nM. Same read-out and setting: then `OCC(O)CSc1nc(-c2ccc(F)cc2)c(-c2ccnc(NCc3ccccc3)c2)[nH]1` (stereo not given), with 2670 nM. Turning to `CCNc1cc(-c2[nH]c(SCC(O)CO)nc2-c2ccc(F)cc2)ccn1` (stereo not given), the IC50 in assay [1] was 27 nM; with Blood, 777 nM. On the same counts, the results for `OCCCSc1nc(-c2ccc(F)cc2)c(-c2ccncc2)[nH]1` are 215 nM and 6690 nM. In the same order, the values of `OCCSc1nc(-c2ccc(F)cc2)c(-c2ccnc(NC3CCOCC3)c2)[nH]1` are 2 nM and 80 nM. On the same counts, the results for `CCOC(=O)C(Sc1nc(-c2ccc(F)cc2)c(-c2ccncc2)[nH]1)C(=O)OCC` are 2240 nM and 25400 nM. `CSc1nc(-c2ccc(F)cc2)c(-c2ccnc(NC3CCOCC3)c2)[nH]1` showed a concentration for half-maximal inhibition (IC50) with Blood of 201 nM. In the case of `CC(C)C(C)Nc1cc(-c2[nH]c(SCC(O)CO)nc2-c2ccc(F)cc2)ccn1` (stereo not given), the IC50 in assay [1] came to 15 nM; with Blood, 183 nM. In the same order, the values of `OCC(O)CSc1nc(-c2ccc(F)cc2)c(-c2ccncc2)[nH]1` (stereo not given) are 392 nM and 3380 nM. In the same order, the values of `CC(C)Nc1cc(-c2[nH]c(SC[C@H](O)CO)nc2-c2ccc(F)cc2)ccn1` are 6 nM and 180 nM.

Consider `COC(=O)CSc1nc(-c2ccc(F)cc2)c(-c2ccnc(NC(C)C(C)C)c2)[nH]1` (stereo not given), for which the IC50 in assay [1] stood at 19 nM; in the assay on Blood, 8940 nM. In the assay on Blood, `CC(C)Nc1cc(-c2[nH]c(SCCO)nc2-c2ccc(F)cc2)ccn1` gave an IC50 of 129 nM. In turn, `CC(C)CNc1cc(-c2[nH]c(SCC(O)CO)nc2-c2ccc(F)cc2)ccn1` (stereo not given) came in with a half-inhibitory concentration (IC50) with Blood of 168 nM.

Regarding `COC(=O)CCCSc1nc(-c2ccc(F)cc2)c(-c2ccncc2)[nH]1`, the results for the IC50 (in assay [1]; in the assay with Blood) were 487 nM and 31900 nM, respectively.

In the assay on Blood, `OCCSc1nc(-c2ccc(F)cc2)c(-c2ccnc(N[C@H]3CC[C@H](O)CC3)c2)[nH]1` returned an IC50 of 157 nM. In the case of `CC(C)Nc1cc(-c2[nH]c(SC[C@@H](O)CO)nc2-c2ccc(F)cc2)ccn1`, the figures for the concentration for half-maximal inhibition (IC50) (in assay [1]; in the assay with Blood) were 3 nM and 123 nM, respectively. On the same counts, the results for `CC(C)C(C)Nc1cc(-c2[nH]c(SCCCO)nc2-c2ccc(F)cc2)ccn1` (stereo not given) are 12 nM and 145 nM. In the same order, the values of `COC(=O)CSc1nc(-c2ccc(F)cc2)c(-c2ccnc(NC(C)c3ccccc3)c2)[nH]1` (stereo not given) are 36 nM and 45500 nM. For `CC(C)C(C)Nc1cc(-c2[nH]c(SCCO)nc2-c2ccc(F)cc2)ccn1` (stereo not given), the figures for the half-inhibitory concentration (IC50) (in assay [1]; with Blood) were 11 nM and 37 nM, respectively. In the same order, the values of `CNc1cc(-c2[nH]c(SCC(O)CO)nc2-c2ccc(F)cc2)ccn1` (stereo not given) are 102 nM and 5720 nM. In the case of `CCC(C)Nc1cc(-c2[nH]c(SCC(O)CO)nc2-c2ccc(F)cc2)ccn1` (stereo not given), the IC50 in assay [1] was 5 nM; in the assay on Blood, 156 nM. In the same order, the values of `OCCSc1nc(-c2ccc(F)cc2)c(-c2ccncc2)[nH]1` are 184 nM and 4210 nM. As to `CC(C)Nc1cc(-c2[nH]c(SCC(O)CO)nc2-c2ccc(F)cc2)ccn1` (stereo not given), the concentration for half-maximal inhibition (IC50) in assay [1] amounted to 3 nM; in the assay with Blood, 126 nM. On the same counts, the results for `COC(=O)CSc1nc(-c2ccc(F)cc2)c(-c2ccncc2)[nH]1` are 158 nM and 31900 nM. On the same counts, the results for `CC(C)C(C)Nc1cc(-c2[nH]c(SC[C@@H](O)CO)nc2-c2ccc(F)cc2)ccn1` (stereo not given in full) are 10 nM and 139 nM.
